Measured values taken from ChEMBL document CHEMBL4477176, “Cyclopenta[b]benzofuran and Secodammarane Derivatives from the Stems of Aglaia stellatopilosa” (2016).
Active and inactive are the calls of the source. The calls are words filed in the database; no cut-off is given here.

Tests used:
[1] = system: Micrococcus luteus; assay: Antibacterial activity against Micrococcus luteus NBRC 12708 assessed as growth inhibition at 25 to 200 uM incubated for 24 hrs by microtiter plate based assay; type: functional, organism-based
Method in brief: (§1)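 Bacteria grown in Luria–Bertani broth; inoculum from fresh culture, serially diluted to 1 × 10^5 cells/mL. Samples dissolved in DMSO at 200 μM and serially 2-fold diluted down to 25 μM in 96-well plates. Incubated at 28 °C for 24 h. OD600 read before and after incubation. MIC taken as the lowest concentration giving ≥90% growth reduction. Triplicates.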

[2] = system: Pseudomonas aeruginosa; assay: Antibacterial activity against Pseudomonas aeruginosa NBRC 12689 assessed as growth inhibition at 25 to 200 uM incubated for 24 hrs by microtiter plate based assay; type: functional, organism-based; method in brief: as §1
[3] = system: Porphyromonas gingivalis; assay: Antibacterial activity against Porphyromonas gingivalis CCUG 25893 assessed as growth inhibition at 25 to 200 uM incubated for 24 hrs by microtiter plate based assay; type: functional; method in brief: as §1
[4] = system: Malassezia furfur; assay: Antimicrobial activity against Pityrosporum ovale CCUG 24229 assessed as growth inhibition at 25 to 200 uM incubated for 24 hrs by microtiter plate based assay; type: functional
Method in brief: (§2)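 Yeasts grown in Sabouraud dextrose broth; inoculum 1 × 10^6 cells/mL. Samples dissolved in DMSO at 200 μM and 2-fold diluted down to 25 μM in 96-well plates. Incubated at 28 °C for 24 h. OD600 read before and after incubation. MIC taken as the lowest concentration giving ≥90% growth reduction. Three replicates.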

[5] = system: MCF7; assay: Cytotoxicity against human MCF7 cells assessed as growth inhibition by SRB assay; type: functional
[6] = system: Bacillus subtilis; assay: Antibacterial activity against Bacillus subtilis NBRC 3134 assessed as growth inhibition at 25 to 200 uM incubated for 24 hrs by microtiter plate based assay; type: functional; method in brief: as §1
[7] = system: Saccharomyces cerevisiae; assay: Antimicrobial activity against Saccharomyces cerevisiae ATCC 9763 assessed as growth inhibition at 25 to 200 uM incubated for 24 hrs by microtiter plate based assay; type: functional, organism-based; method in brief: as §2
[8] = system: Escherichia coli; assay: Antibacterial activity against Escherichia coli NBRC 3301 assessed as growth inhibition at 25 to 200 uM incubated for 24 hrs by microtiter plate based assay; type: functional, organism-based; method in brief: as §1
[9] = system: Rhodotorula glutinis; assay: Antimicrobial activity against Rhodotorula glutinis NBRC 1125 assessed as growth inhibition at 25 to 200 uM incubated for 24 hrs by microtiter plate based assay; type: functional, organism-based; method in brief: as §2
[10] = system: NCI-H460; assay: Cytotoxicity against human NCI-H460 cells assessed as growth inhibition by SRB assay; type: functional
[11] = system: Aspergillus niger; assay: Antifungal activity against Aspergillus niger NBRC 4066 assessed as growth inhibition at 25 to 200 uM incubated for 48 hrs by microtiter plate based assay; type: functional
Method in brief: as §2, with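 “Aspergillus niger” for “Yeasts”, “48” for “24”, “inhibition.” for “growth reduction.”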

[12] = system: Staphylococcus aureus; assay: Antibacterial activity against Staphylococcus aureus NBRC 12732 assessed as growth inhibition at 25 to 200 uM incubated for 24 hrs by microtiter plate based assay; type: functional; method in brief: as §1
[13] = system: HT-29; assay: Cytotoxicity against human HT-29 cells assessed as growth inhibition by SRB assay; type: functional; conditions: read-out: ED50 (the source's name)
[14] = system: Staphylococcus aureus; assay: Antibacterial activity against Staphylococcus aureus NBRC 12732 assessed as growth inhibition at 80 uM incubated for 24 hrs by microtiter plate based assay; type: functional; conditions: NBRC 12732, 24 h, read-out: GI
[15] = system: Bacillus subtilis; assay: Antibacterial activity against Bacillus subtilis NBRC 3134 assessed as growth inhibition at 20 uM incubated for 24 hrs by microtiter plate based assay; type: functional; conditions: NBRC 3134, 24 h, read-out: GI

SMILES | growth inhibition (GI) [1] | growth inhibition (GI) [2] | growth inhibition (GI) [3] | growth inhibition (GI) [4] | GI50 [5] | growth inhibition (GI) [6] | growth inhibition (GI) [7] | growth inhibition (GI) [8] | growth inhibition (GI) [9] | GI50 [10] | growth inhibition (GI) [11] | growth inhibition (GI) [12] | EC50 [13] | inhibition of growth at 80 µM [14] | inhibition of growth at 20 µM [15]
COC(=O)C(C)(C)[C@@H]1CC[C@]2(C)[C@H](CC[C@@H]3[C@@H]([C@]4(C)CC[C@H](C(C)(C)O)O4)CC[C@]32C)[C@@]1(C)/C=C/NC=O | inactive | inactive | inactive | inactive | > 10 µM | inactive | inactive | inactive | inactive | > 10 µM | inactive | inactive | > 10 µM | – | –
C=C(C)[C@@H]1CC[C@]2(C)[C@H](CC[C@@H]3[C@@H]([C@](C)(O)CC[C@@H](O)C(C)(C)O)CC[C@]32C)[C@@]1(C)CCC(=O)OC | inactive | inactive | 60 - 89% | inactive | > 10 µM | >=90% | inactive | inactive | inactive | > 10 µM | 60 - 89% | >=90% | > 10 µM | ≥ 90% | ≥ 90%
COC(=O)C(C)(C)[C@@H]1CC[C@]2(C)[C@H](CC[C@@H]3[C@@H]([C@](C)(O)CC[C@@H](O)C(C)(C)O)CC[C@]32C)[C@@]1(C)CC(=O)O | inactive | inactive | inactive | inactive | > 10 µM | inactive | inactive | inactive | inactive | > 10 µM | inactive | inactive | > 10 µM | – | –
COC(=O)C(C)(C)[C@@H]1CC[C@]2(C)[C@H](CC[C@@H]3[C@@H]([C@](C)(O)CC[C@@H](O)C(C)(C)O)CC[C@]32C)[C@@]1(C)/C=C/NC=O | inactive | inactive | 60 - 89% | 60 - 89% | > 10 µM | inactive | inactive | inactive | inactive | > 10 µM | inactive | inactive | > 10 µM | – | –
COC(=O)C(C)(C)[C@@H]1CC[C@]2(C)[C@H](CC[C@@H]3[C@@H]([C@](C)(O)CC[C@@H](O)C(C)(C)O)CC[C@]32C)[C@@]1(C)CC=O | inactive | inactive | inactive | inactive | > 10 µM | inactive | inactive | inactive | inactive | > 10 µM | inactive | 60 - 89% | > 10 µM | – | –
